Screening results from PubChem.
ADAM10 inh: human ADAM10 inhibitors, primary screen, biochemical, QFRET, HTS. recombinant ADAM10, EDANS/DABCYL FRET peptide cleavage, 3 h. inhibition, % at 7 µM. 0.62% of 370,000 active;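 active = inhibition above a per-campaign cutoff equal to the mean of compounds falling between control-based bounds plus 3 SD, cut at about 20% in these data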;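 note: 0% = DMSO wells while the 100% control is not disclosed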
NR2E3 ag-1: inhibitors of NR2E3-RetCOR corepressor binding, primary screen, NR2E3 agonist project, biochemical, TR-FRET, GST-NR2E3, biotin-RetCOR | inhibition of corepressor binding, % at 4.78 µM | 1536-well | Photoreceptor-specific nuclear receptor (Homo sapiens), Q9Y5X4 | 0.12% of 320,000 active;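 active = percent inhibition above the cutoff of mean plus 3 SD of all tested compounds, set per screening campaign, cut at about 20% in these data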;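 note: 0% = DMSO wells and 100% = biotin wells as full block of FRET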
Target sequence (Q9Y5X4 whole entry, looked up): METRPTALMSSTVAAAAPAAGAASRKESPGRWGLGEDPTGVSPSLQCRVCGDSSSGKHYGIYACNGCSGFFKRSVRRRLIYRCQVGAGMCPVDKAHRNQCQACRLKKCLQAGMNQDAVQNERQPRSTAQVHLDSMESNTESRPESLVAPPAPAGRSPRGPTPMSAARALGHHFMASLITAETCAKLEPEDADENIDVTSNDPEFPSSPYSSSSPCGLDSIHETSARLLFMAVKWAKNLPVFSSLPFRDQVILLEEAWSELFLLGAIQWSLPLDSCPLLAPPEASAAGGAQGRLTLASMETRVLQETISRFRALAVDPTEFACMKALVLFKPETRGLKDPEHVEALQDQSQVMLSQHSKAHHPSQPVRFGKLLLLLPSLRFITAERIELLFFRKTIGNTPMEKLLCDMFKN
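Material: NR2E3–RetCOR corepressor complex | Quantity: 1.35 nM GST-tagged NR2E3 final | Schedule: 5 h at 4 °C | Replication: Singlicate compound wells | Reagent: RetCOR corepressor, biotinylated, 7 nM | Controls: Biotin wells as high control, 0.6% DMSO wells as low control | Signal: TR-FRET, Eu(K)-anti-GST donor, streptavidin-D2 acceptor, ex 340, em 617/671 nm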
KLK7 zymogen act: proKLK7 zymogen activators, primary screen, biochemical, fluorescence intensity; activation, % at 7 µM; 0.9% of 370,000 active; purified proKLK7, EDANS-DABCYL substrate fluorescence; 100% is mature enzyme control, 0% vehicle; Kallikrein-7 (Homo sapiens), P49862;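 active = activation above the mean of all tested compounds plus 3 SD, computed per campaign excluding outliers beyond control limits, cut at about 13% in these data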
Target sequence (P49862 whole entry, looked up): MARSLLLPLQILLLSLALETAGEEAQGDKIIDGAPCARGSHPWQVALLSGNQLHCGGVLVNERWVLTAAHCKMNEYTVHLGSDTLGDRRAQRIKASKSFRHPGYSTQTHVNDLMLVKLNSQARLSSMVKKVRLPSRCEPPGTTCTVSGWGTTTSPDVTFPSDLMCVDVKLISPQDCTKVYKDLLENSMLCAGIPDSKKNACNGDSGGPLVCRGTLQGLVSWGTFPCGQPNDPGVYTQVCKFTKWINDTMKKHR
JMJD2C inh: inhibitors of GASC-1 histone demethylase, primary screen, biochemical, fluorescence, DELFIA europium; Lysine-specific demethylase 4C (Homo sapiens), Q9H3R0; GST-JMJD2C(1-420) H3K9me3 demethylation; inhibition, % at 2.35 µM; 0.069% of 330,000 active;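 active = more than half of a compound's replicate wells show inhibition beyond 50%, single wells judged on their own value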;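 note: signal counts dimethyl H3K9 product captured on neutravidin plate; 0% = median of DMSO wells and 100% = 0.3 times that DMSO median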
ADAM17 inh: ADAM17 inhibitors, primary screen, biochemical, QFRET. recombinant ADAM17, EDANS/DABCYL FRET peptide cleavage. 0.83% of 370,000 active. AID 720648, 2013. inhibition, % at 6.95 µM. Disintegrin and metalloproteinase domain-containing protein 17 (Homo sapiens), P78536;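 active = inhibition above the mean of compounds lying between control limits plus 3 SD, set per campaign, cut at about 8.5% in these data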;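 note: 0% = DMSO-only wells as the low control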
NR2E3 ag-2: NR2E3 agonists in two-hybrid cells, primary screen, cell-based, luminescence, CHO-S, Gal4-NCOR/VP16-NR2E3. luciferase. inhibition of corepressor binding, % at 3.98 µM. 0.35% of 360,000 active. AID 602229, 2012;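 active = inhibition above the mean of all tested compounds plus 3 SD, cut at about 70% in these data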;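 note: 0% = DMSO with NR2E3 transfected cells and 100% = cells lacking NR2E3 construct; higher means lower luciferase signal from less NR2E3 corepressor binding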
ADAM10 confirm: human ADAM10 inhibitors, confirmation, biochemical, QFRET, triplicate; shares compounds with ADAM10 inh; ADAM10 QFRET peptide cleavage, EDANS fluorescence; inhibition, % at 6.95 µM; 1% of 2,100 active;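 active = inhibition above about 20% chosen separately for each screening run, limit read from the data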;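 note: 0% = DMSO wells and 100% = marimastat wells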
ADAM17 counter: ADAM17 inhibitors, counter-screen for ADAM10 exosite inhibitor project, biochemical, QFRET, high throughput. AID 743214, 2013. ADAM17 QFRET peptide cleavage, EDANS fluorescence. inhibition, % at 6.95 µM. 0.5% of 2,100 active. shares compounds with ADAM10 inh;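 active = mean triplicate inhibition above the solvent-only control wells' mean plus 3 SD, cut at about 12% in these data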;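 note: 0% = DMSO wells and 100% = marimastat wells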
The depositor's hits bear a star; i = inactive; ? = inconclusive; nt = no result given; ! = not confirmed by another sample. A selection: hits, their analogues and other compounds. The true share with any hit is near 2.5%.

SMILES | ADAM10 inh | NR2E3 ag-1 | KLK7 zymogen act | JMJD2C inh | ADAM17 inh | NR2E3 ag-2 | ADAM10 confirm | ADAM17 counter
CN(C)CC(c1ccc(O)cc1)C1(O)CCCCC1 (stereo not drawn) | -7 | nt | 0 | nt | 1 | nt | nt | nt
Cc1ccccc1-n1c(Cn2c(=O)sc3ccccc32)nnc1SC(C)C | 78* | 0 | 0 | -15 | -1 | -4 | -1 | 0
O=S(=O)(Nc1ccc(N=Nc2ccccc2)cc1)c1ccccc1 | 20* | 1 | 0 | -8 | 8 | -41 | 7 | 1
Cc1ccc(Cn2nnc3c(=O)[nH]c(C4CCN(S(=O)(=O)c5ccc(S(=O)(=O)NC6CC6)cc5)CC4)nc32)cc1 | 20* | -3 | 0 | 4 | 5 | -45 | 3 | 1
C=CCNC(=S)N/N=C/c1cccc([N+](=O)[O-])c1 | 0 | 0 | 0 | -1 | 0 | -16 | nt | nt
N#Cc1c(-c2ccccc2)c(-c2ccccc2)nn(CC(=O)NNC(=O)Nc2ccccc2)c1=O | -24 | 0 | 0 | -10 | -2 | -28 | nt | nt
c1ccc2sc(SCSc3nc4ccccc4s3)nc2c1 | 10 | -3 | 0 | -7 | -1 | -24 | nt | nt
Cn1ncc(C#N)c1NC(=O)C1CC(c2ccc(Cl)c(Cl)c2)=NO1 (stereo not drawn) | 8 | 0 | 0 | ? | -3 | 0 | nt | nt
Cc1cc(C)cc(NC(=O)CCN2CCOCC2)c1 | -1 | -3 | 0 | -3 | -3 | -11 | nt | nt
Cc1cc(C)n(S(=O)(=O)c2ccccc2[N+](=O)[O-])n1 | -2 | 1 | 0 | -9 | -1 | -16 | nt | nt
CCOc1ccc(C(=O)Nc2ncccc2Cl)cc1 | -6 | 3 | 0 | 2 | -14 | -30 | nt | nt
CCOc1ccc(NS(=O)(=O)c2ccc(C(=O)N3CCN(c4ncccn4)CC3)cc2)cc1 | -6 | 6 | -1 | 1 | -1 | 29 | nt | nt
C=CCC[C@H](Cc1ccc(F)cc1)C(=O)OC[C@@H](Cc1c[nH]c2ccccc12)NC(=O)[C@H](CC=C)CC(=O)NCCO | 21* | nt | -1 | -6 | 7 | -16 | 4 | 0
Cc1ccc(NC(=O)CN2CCN(c3nc(-c4ccccc4)cs3)CC2)cc1C | 22* | nt | 1 | nt | 7 | nt | 7 | 2
CCOc1cc(C2C3=C(CCCC3=O)N(CC(=O)O)C3=C2C(=O)CCC3)ccc1OC | -1 | -1 | 0 | 16 | -4 | 7 | nt | nt
Cc1ccc(C)c(NC(=O)CSc2nc(C)cc(C)c2C#N)c1 | -9 | 8 | 0 | 7 | -9 | 0 | nt | nt
CC/C(=N\NC(=O)c1cc(C2CC2)[nH]n1)c1ccccc1 | -2 | -5 | 0 | 2 | -3 | -13 | nt | nt
COc1cccc(/C(=N/O)C2CC2c2ccc(Cl)cc2)c1 (stereo not drawn) | 22* | 6 | 1 | 2 | 7 | -16 | 6 | 1
CC(=O)Nc1cccc(C(=O)N2CCC(n3nccc3NC(=O)CC(C)C)CC2)c1 | -4 | -1 | 0 | -9 | -2 | 3 | nt | nt
COC(=O)[C@]12CCCCC=C1N(Cc1ccc(OC)cc1)C(=O)[C@@H]2CC(=O)N1CCC(c2ccccc2)CC1 | 10 | nt | 0 | nt | 1 | nt | nt | nt
COc1ccc(-c2cc(C(F)(F)F)nc(SCC(=O)N3CC(C)OC(C)C3)n2)cc1OC (stereo not drawn) | -15 | nt | -1 | 0 | -4 | -16 | nt | nt
Cc1ccc(N2CC(C(=O)Nc3nnc(SCC(N)=O)s3)CC2=O)cc1 (stereo not drawn) | 81* | 1 | 0 | -1 | 0 | -21 | 1 | -1
CCOc1ccc(N2C(=O)C3ON(C)C(c4ccc([N+](=O)[O-])cc4)C3C2=O)cc1 (stereo not drawn) | 7 | 1 | 0 | 2 | -3 | -11 | nt | nt
CC(C)(C)OC(=O)NCCCC[C@H](NC(=O)c1nc[nH]c1C(=O)NC(c1ccccc1)c1ccccc1)C(=O)OC(C)(C)C | 22* | 5 | 1 | 3 | 8 | 24 | 14 | 5
COc1ccc(OC)c(NC(=O)C2(C)CCN2Cc2ccsc2)c1 (stereo not drawn) | 12 | nt | 0 | nt | 2 | -18 | nt | nt
SMILES | ADAM10 inh | NR2E3 ag-1 | KLK7 zymogen act | JMJD2C inh | ADAM17 inh | NR2E3 ag-2 | ADAM10 confirm | ADAM17 counter
O=C1N(CCCO)CCC12CCC(c1ccccc1)CC2 (stereo not drawn) | 88*! | nt | 0 | nt | 3 | nt | 1 | 0
OC(COc1ccc2c(c1)CCC2)CN1CCN(c2ccccc2F)CC1 (stereo not drawn) | 20* | 2 | 0 | 4 | 2 | -15 | 2 | 0
CC(C)NCC(O)c1cc(O)cc(O)c1 (stereo not drawn) | -14 | -2 | 1 | -18 | -3 | -11 | nt | nt
COc1ccc(NC(=O)CN2C(=O)C(c3ccccc3)=NC23CCCCCC3)cc1 | 27* | 1 | 1 | -2 | 7 | -32 | 0 | 0
COc1cccc(C(O)c2nc(-c3ccccc3C)cs2)c1 (stereo not drawn) | 20* | nt | -1 | nt | 8 | -3 | 1 | 0
COc1ccc(CNC(=O)[C@H](NC(=O)C2CCN(C(=O)[C@@H](N)CCSC)CC2)C(C)C)cc1 | 82* | -2 | 0 | -19 | -1 | -43 | -1 | 0
O=C(Nc1cc(Cl)ccc1O)c1cc2n(n1)C(C(F)(F)F)CC(c1ccc3c(c1)OCO3)N2 (stereo not drawn) | 29* | 0 | 0 | -6 | 8 | 21 | 6 | 2
O=C(CS(=O)(=O)c1ccccc1)NCc1ccc(Cl)cc1 | -8 | 1 | 0 | -18 | -8 | -5 | nt | nt
C[C@H](NC(=O)c1nc[nH]c1C(=O)N[C@@H](CCCCN)C(=O)OC(C)(C)C)C(=O)OCc1ccccc1 | -2 | nt | 1 | nt | -4 | 6 | nt | nt
COC(=O)[C@]12C[C@H](CC(=O)N3CCN(C(=O)c4ccco4)CC3)C(=O)N(Cc3cccc4ccccc34)C1=C[C@H](C1CCCC1)O[C@@H]2C | 21* | nt | 0 | nt | 4 | nt | 5 | 2
CC(=O)NC(c1ccc(F)c(F)c1)c1nc(-c2cccc(C(C)C)c2)cs1 (stereo not drawn) | 20* | nt | 0 | nt | 7 | 4 | 3 | 2
Cc1csc(NC(=O)c2cc3c(s2)-c2ccccc2OC3)n1 | i | 3 | -602 | 72 | -402 | -98 | nt | nt
CC(C)Cc1ccc(C(C)C(=O)Nc2ccc(O)cc2)cc1 (stereo not drawn) | 21* | -6 | 0 | 0 | 5 | 8 | 1 | 1
